Results gathered from unrelated publications.
Each line is one published result; the experiments were not run side by side.
JAK1 JH1: Tyrosine-protein kinase JAK1, JH1 (JAK1, Homo sapiens, UniProt P23458)
JAK1 JH2: Tyrosine-protein kinase JAK1, JH2 (JAK1, Homo sapiens, UniProt P23458)
JAK1: Tyrosine-protein kinase JAK1 (JAK1, Homo sapiens, UniProt P23458)

| Structure (SMILES) | target | assay | setting | remaining binding [%] |
| --- | --- | --- | --- | --- |
| O=C(c1ccc(Nc2nccc(-c3cc4ccccc4s3)n2)cc1)N1CCC(N2CCCC2)CC1 | JAK1 JH1 | binding, competition with immobilised ligand | 1 µM | 82 |
| COc1cnc(Nc2cccc(S(N)(=O)=O)c2)nc1N1CCN(c2ccccc2)C(=O)C1 | JAK1 JH1 | binding, competition with immobilised ligand | 1 µM | 85 |
| CC1=C(C#N)[C@@H](c2ccc3[nH]nc(C)c3c2)C(C#N)=C(c2ccc(Cl)cc2)N1 | JAK1 JH1 | cell-free assay, competition with immobilised ligand | 1 µM | 100 |
| COc1ncc2cc3ccccc3nc2c1C#N | JAK1 JH1 | cell-free assay, competition with immobilised ligand | 5 µM | 93 |
| O=C(NCCCN1CCOCC1)c1ccc(Nc2ncc(Cl)c(-c3ccc(Cl)s3)n2)cc1 | JAK1 JH1 | binding, competition with immobilised ligand | 1 µM | 4.6 |
| CN(C)c1nccc(-c2cnc3ncccn23)n1 | JAK1 JH1 | cell-free assay, competition with immobilised ligand | 1 µM | 94 |
| CNC(=O)[C@@H]1CC[C@@H](n2c(-c3ccc4cnccc4c3)nc3ccc(C(=O)NCc4cccc(C(N)=O)c4)cc32)C1 | JAK1 JH1 | binding, competition with immobilised ligand | 1 µM | 88 |
| NS(=O)(=O)c1cc(NC(=O)C2(c3ccccc3Cl)CC2)ccc1Oc1cccc(Cl)c1 | JAK1 JH2 | cell-free assay, competition with immobilised ligand | 1 µM | 76 |
| Nc1ncc2c(n1)-c1c([nH]c3ccc(C#CC4CC4)cc13)CCCC2 | JAK1 JH1 | binding, competition with immobilised ligand | 1 µM | 100 |
| N[C@@H]1CCN(c2nccc(-c3cnn4ncccc34)n2)C1 | JAK1 | binding | 1 µM | 100 |
| Cc1nc(C2CCN(C(=O)c3ccc(OC(F)(F)F)cc3N)CC2)c2ncc(N3CCN(C)CC3)cc2n1 | JAK1 JH1 | cell-free assay, competition with immobilised ligand | 1 µM | 95 |
| CC1CCCN1c1nccc(-c2cnn3ncccc23)n1 (stereo not drawn) | JAK1 JH1 | cell-free assay, competition with immobilised ligand | 1 µM | 100 |
| O=C(O)[C@@H]1[C@@H](Cn2nnc3ccccc3c2=O)CC[C@H]1C(=O)c1ccc(OCCC2CCOCC2)cc1 | JAK1 JH2 | cell-free assay, competition with immobilised ligand | 1 µM | 100 |
| CCN1CCN(Cc2ccc(C(=O)Nc3ccc(C)c(Oc4ccc5c(c4)CC(=O)N5)c3)cc2C(F)(F)F)CC1 | JAK1 JH2 | binding, competition with immobilised ligand | 1 µM | 100 |
| CN(C)c1ncc(F)c(-c2cnn3ncccc23)n1 | JAK1 JH1 | cell-free assay, competition with immobilised ligand | 1 µM | 100 |
| O=C(c1ccc(Nc2ncc(Cl)c(-c3ccc(Cl)s3)n2)cc1)N1CCC(N2CCCC2)CC1 | JAK1 JH2 | binding, competition with immobilised ligand | 1 µM | 3.9 |
| O=C(Nc1c[nH]nc1C(=O)NC1CCNCC1)c1cc(F)cc(F)c1 | JAK1 JH1 | binding, competition with immobilised ligand | 1 µM | 88 |

| Structure (SMILES) | target | assay | setting | remaining binding [%] |
| --- | --- | --- | --- | --- |
| CN(C)c1nccc(-c2cnn3ncccc23)n1 | JAK1 JH1 | cell-free assay, competition with immobilised ligand | 1 µM | 69 |
| CC1=C(C#N)C(c2ccc3c(c2)c(NC(=O)c2ccccc2C)nn3C)C(C#N)=C(C)N1 | JAK1 JH1 | cell-free assay, competition with immobilised ligand | 1 µM | 100 |
| F[C@@H]1CCN(c2nccc(-c3cnn4ncccc34)n2)C1 | JAK1 JH1 | cell-free assay, competition with immobilised ligand | 1 µM | 100 |
| COc1cnc(Nc2cccc(S(N)(=O)=O)c2)nc1N1CCN(c2ccccc2)CC1 | JAK1 JH2 | binding, competition with immobilised ligand | 1 µM | 28 |
| O=C(NCC1CCOCC1)c1n[nH]cc1NC(=O)c1c(F)cccc1F | JAK1 JH1 | binding, competition with immobilised ligand | 1 µM | 100 |
| C[C@@H]1CCN(c2nccc(-c3cnn4ncccc34)n2)C1 | JAK1 | binding | 1 µM | 62 |
| CCC(=N\O)/C(C)=C/c1ccc(F)cc1 | JAK1 JH2 | cell-free assay, competition with immobilised ligand | 1 µM | 88 |
| O=C(c1ccc(Nc2ncc(Cl)c(-c3cc4ccccc4s3)n2)cc1)N1CCC(N2CCCC2)CC1 | JAK1 JH2 | binding, competition with immobilised ligand | 1 µM | 0.9 |
| CCC(=O)N[C@H]1CC[C@@H](C(=O)N(C)c2ccc(-c3nc4ccccc4o3)cc2)C1 | JAK1 JH2 | cell-free assay, competition with immobilised ligand | 1 µM | 77 |
| CN1CCN(c2ccc(Nc3nccc(-c4cccc([N+](=O)[O-])c4)n3)cc2C(F)(F)F)CC1 | JAK1 | binding | 10 µM | 0.25 |
| COc1ccnn2ncc(-c3ccnc(N(C)C)n3)c12 | JAK1 | binding | 1 µM | 74 |
| Cc1cnc(Nc2ccc(C(=O)N3CCC(N4CCCC4)CC3)cc2)nc1-c1cc2ccccc2s1 | JAK1 JH2 | binding, competition with immobilised ligand | 1 µM | 0 |
| c1cncc(-c2cccc(Nc3nccc(NC4CCCCC4)n3)c2)c1 | JAK1 JH2 | binding, competition with immobilised ligand | 10 µM | 0.2 |
| CN(C)CC#Cc1ccc(OCCCc2sc(N3CCc4cccc(C(=O)Nc5nc6ccccc6s5)c4C3)nc2C(=O)O)c(F)c1 | JAK1 JH2 | cell-free assay, competition with immobilised ligand | 1 µM | 100 |
| O=C(NCCCN1CCOCC1)c1ccc(Nc2nccc(-c3cc4ccccc4s3)n2)cc1 | JAK1 JH2 | binding, competition with immobilised ligand | 1 µM | 41 |
| FC(F)(F)Oc1cccc(-c2cnc3ccc(-c4ccncc4)nn23)c1 | JAK1 JH1 | cell-free assay, competition with immobilised ligand | 5 µM | 100 |
